Experimental data: ChEMBL document CHEMBL4422612, “Small Molecule Inhibitor that Stabilizes the Autoinhibited Conformation of the Oncogenic Tyrosine Phosphatase SHP2” (J Med Chem, 2019)
The source made the active and inactive calls. The rule behind the calls is not given here.

What follows are compounds tested against T1, Tyrosine-protein phosphatase non-receptor type 11 (Homo sapiens) (UniProt Q06124) (assay: Inhibition of wild type recombinant human SHP2 at 50 uM using H-Glu-Phe-pTyr-Ala-Glu-Val-Gly-Arg-Ser-Pro-Pro-Asp-Pro-Ala-Lys as substrate preincubated for 30 mins followed by substrate addition and measured after 30 mins by Malachite Green-reagent based assay).
T1 sequence (whole entry): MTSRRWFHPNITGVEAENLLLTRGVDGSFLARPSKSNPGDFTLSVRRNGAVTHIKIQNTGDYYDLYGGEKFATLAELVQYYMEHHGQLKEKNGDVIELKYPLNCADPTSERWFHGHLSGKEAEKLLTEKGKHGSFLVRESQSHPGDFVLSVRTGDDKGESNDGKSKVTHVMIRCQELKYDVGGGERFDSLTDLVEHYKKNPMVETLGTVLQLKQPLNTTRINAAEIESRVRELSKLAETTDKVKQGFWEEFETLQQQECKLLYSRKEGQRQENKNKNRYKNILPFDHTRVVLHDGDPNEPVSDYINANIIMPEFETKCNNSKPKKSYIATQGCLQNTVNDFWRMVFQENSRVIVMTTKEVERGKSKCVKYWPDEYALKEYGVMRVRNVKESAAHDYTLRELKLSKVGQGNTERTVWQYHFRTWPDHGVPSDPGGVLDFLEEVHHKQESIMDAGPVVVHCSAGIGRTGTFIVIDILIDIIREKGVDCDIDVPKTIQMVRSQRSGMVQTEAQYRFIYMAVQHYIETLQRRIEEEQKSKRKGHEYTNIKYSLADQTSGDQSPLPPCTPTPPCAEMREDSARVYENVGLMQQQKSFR
Method in brief: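 Full-length SHP2 or SHP1 (0.1 µg) preincubated with compound 30 min at room temperature in 25 mM Tris-HCl pH 7.4, 50 mM NaCl, 5 mM DTT, 2.5 mM EDTA. Phospho-peptide substrate added to 50 µM final; 30 min at 30 °C. Released phosphate read by Malachite Green at OD620. IC50 from six concentrations; three experiments.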

inhibition	SMILES
Active	C=CCOc1cc(O)c(C(=O)/C=C/c2ccc(Cl)cc2Cl)cc1CN1CCCCC1
Active	CCOc1cc(O)c(C(=O)/C=C/c2ccc(Cl)cc2Cl)cc1CN1CCCCC1
Active	CCOc1cc(O)c(C(=O)/C=C/c2ccc(Cl)cc2)cc1CN1CCCC1
Active	CCOc1cc(O)c(C(=O)/C=C/c2ccc(Cl)cc2Cl)cc1CN(CC)CC
Active	CCOc1cc(O)c(C(=O)/C=C/c2ccc(Cl)cc2Cl)cc1CN1CCNCC1C (centres undefined)
Active	CCOc1cc(O)c(C(=O)/C=C/c2ccc(Cl)cc2Cl)cc1CN1CCC(O)CC1
Active	CCOc1cc(O)c(C(=O)/C=C/c2ccc(Cl)cc2Cl)cc1CN1C[C@@H](O)C[C@@H]1C(C)=O
Active	C=CCOc1cc(O)c(C(=O)/C=C/c2ccc(Cl)cc2Cl)cc1CN1CCC(O)CC1
Active	CCOc1cc(O)c(C(=O)/C=C/c2ccc(OC)cc2)cc1CN1CCCCC1
